According to ChEMBL document CHEMBL2203109, “3-Phenyl substituted 6,7-dimethoxyisoquinoline derivatives as FtsZ-targeting antibacterial agents” (Bioorg Med Chem, 2012):
Values after ≈ are worked out from the molar mass of the structure shown. Active and inactive are the calls of the source. No cut-off for these calls is given here.

How the values were obtained:
HEK293 [1] = assay: Cytotoxicity against human HEK293 cells at 10 uM after 4 days by MTT assay; assay type: cell-based; conditions: hek293, 96 h
In short: (§1)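 MTT assay. HEK293 or MDCK cells kept at 37 °C, 5% CO2 in DMEM, seeded at 1500 cells per well. Continuous 4-day exposure to varying drug concentrations in triplicate wells, with a drug-free control. MTT read at end of day 4; IC50 determined.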

Staphylococcus aureus [2] = assay: Antibacterial activity against log-phase methicillin-sensitive Staphylococcus aureus 8325-4 assessed as growth inhibition after 24 hrs by broth microdilution method; assay type: functional; conditions: 8325-4, 24 h
In short: (§2)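 CLSI broth microdilution. Log-phase bacteria at 10^5 CFU/mL with two-fold serial dilutions (64 to 0.031 μg/mL). S. aureus tested in cation-adjusted Mueller-Hinton broth; E. faecalis in brain–heart infusion broth. Aerobic incubation 24 h at 37 °C. OD600 read; MIC is the lowest concentration giving ≥90% growth inhibition.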

Enterococcus faecalis [3] = assay: Antibacterial activity against log-phase vancomycin-resistant Enterococcus faecalis ATCC 51575 assessed as growth inhibition after 24 hrs by broth microdilution method; assay type: functional; conditions: ATCC 51575, 24 h
In short: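 CLSI broth microdilution in brain–heart infusion broth; log-phase bacteria at 10^5 CFU/mL, two-fold serial dilutions 64 to 0.031 μg/mL; 24 h aerobic incubation at 37 °C; OD600 read-out; MIC taken as lowest concentration inhibiting growth ≥90%.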

Enterococcus faecalis [4] = assay: Antibacterial activity against log-phase vancomycin-sensitive Enterococcus faecalis ATCC 19433 assessed as growth inhibition after 24 hrs by broth microdilution method; assay type: functional; conditions: ATCC 19433, 24 h; in short: as §2
Staphylococcus aureus [5] = assay: Antibacterial activity against log-phase methicillin-resistant Staphylococcus aureus ATCC 33591 assessed as growth inhibition after 24 hrs by broth microdilution method; assay type: functional; conditions: ATCC 33591, 24 h
In short: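 CLSI broth microdilution; 10^5 CFU/mL log-phase bacteria in cation-adjusted Mueller-Hinton broth with 2% NaCl, two-fold serial dilutions from 64 to 0.031 μg/mL; aerobic incubation 24 h at 37 °C; growth read as OD600; MIC = lowest concentration giving ≥90% growth inhibition.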

[6] = target: T1, Cell division protein FtsZ (Staphylococcus aureus) (UniProt P0A031); assay: Residual Staphylococcus aureus GTPase activity assessed as inorganic phosphate release upon GTP hydrolysis at 40 ug/ml preincubated for 10 mins before substrate addition measured after 2 hrs by malachite green based colorimetric analysis
T1 sequence (whole entry): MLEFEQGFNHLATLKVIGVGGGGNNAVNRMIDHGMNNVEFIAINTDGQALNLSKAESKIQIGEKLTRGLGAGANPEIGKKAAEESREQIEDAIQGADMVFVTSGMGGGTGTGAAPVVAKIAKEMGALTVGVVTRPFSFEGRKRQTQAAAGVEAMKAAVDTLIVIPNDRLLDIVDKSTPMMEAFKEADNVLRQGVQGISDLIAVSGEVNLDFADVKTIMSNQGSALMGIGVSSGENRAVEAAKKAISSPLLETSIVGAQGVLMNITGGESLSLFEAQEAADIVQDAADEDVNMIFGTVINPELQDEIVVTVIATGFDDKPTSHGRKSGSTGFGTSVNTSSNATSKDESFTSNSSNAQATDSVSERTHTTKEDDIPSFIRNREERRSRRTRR

[7] = target: T1, Cell division protein FtsZ (Staphylococcus aureus); assay: Induction of Staphylococcus aureus FtsZ polymerization measured for 60 mins by microtiter plate-based light scattering assay
In short: (§3)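 Turbidity assay. 10 μM SaFtsZ plus compound (0–40 μg/mL) in 50 mM Tris HCl pH 7.4, 50 mM KCl, 2 mM magnesium acetate, 5 mM CaCl2, pre-equilibrated 10 min at room temperature. Started by adding 1 mM GTP or FtsZ; A340 followed for 60 min at 25 °C. For polymer stability, 1 mM GDP added mid-run.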

[8] = target: T1, Cell division protein FtsZ (Staphylococcus aureus); assay: Induction of Staphylococcus aureus FtsZ polymerization at 40 ug/ml measured for 60 mins by microtiter plate-based light scattering assay; in short: as §3
[9] = target: T1, Cell division protein FtsZ (Staphylococcus aureus); assay: Induction of Staphylococcus aureus FtsZ polymerization at 40 ug/ml measured for 60 mins by microtiter plate-based light scattering assay in presence of GTP
MDCK = assay: Cytotoxicity against dog MDCK cells after 4 days by MTT assay; assay type: cell-based; conditions: Canis lupus familiaris, 96 h; in short: as §1
HEK293 [10] = assay: Cytotoxicity against human HEK293 cells after 4 days by MTT assay; assay type: cell-based; conditions: HEK293, 96 h; in short: as §1

| SMILES | Activity (HEK293 [1]) | MIC90 (Staphylococcus aureus [2]) [µg/mL] | MIC90 (Enterococcus faecalis [3]) [µg/mL] | MIC90 (Enterococcus faecalis [4]) [µg/mL] | MIC90 (Staphylococcus aureus [5]) [µg/mL] | residual activity [6] [%] | Activity [7] | Activity [8] | Activity [9] | IC50 (MDCK) [nM] | IC50 (HEK293 [10]) [nM] |
| --- | --- | --- | --- | --- | --- | --- | --- | --- | --- | --- | --- |
| COc1cc2cc(-c3cccc(-c4ccc(C(C)(C)C)cc4)c3)nc(CN=C(N)N)c2cc1OC | Non-toxic | 4 (≈ 8.54 µM) | 16 (≈ 34.1 µM) | 8 (≈ 17.1 µM) | 4 (≈ 8.54 µM) | – | – | – | – | – | – |
| COc1cc2cc(-c3cccc(-c4ccc(-c5ccccc5)cc4)c3)nc(C)c2cc1OC | – | > 64 | > 64 | > 64 | > 64 | – | – | – | – | – | – |
| COc1cc2cc(-c3cccc(-c4ccccc4)c3)nc(CCN)c2cc1OC | – | 4 (≈ 10.4 µM) | > 64 | 16 (≈ 41.6 µM) | 4 (≈ 10.4 µM) | – | – | – | – | – | – |
| COc1cc2cc(-c3cccc(C(C)(C)C)c3)nc(CN)c2cc1OC | Non-toxic | 4 (≈ 11.4 µM) | 32 (≈ 91.3 µM) | 32 (≈ 91.3 µM) | 8 (≈ 22.8 µM) | – | – | – | – | – | – |
| COc1cc2cc(-c3cccc(C(C)(C)C)c3)nc(CCN)c2cc1OC | – | 16 (≈ 43.9 µM) | 16 (≈ 43.9 µM) | 16 (≈ 43.9 µM) | 16 (≈ 43.9 µM) | 59.7 | Dose-dependent effect | Active | Active | 2200 | 2200 |
| CN(C)[C@@H]1C(O)=C(C(N)=O)C(=O)[C@@]2(O)C(O)=C3C(=O)c4c(O)cccc4[C@@](C)(O)[C@H]3C[C@@H]12 [TETRACYCLINE] | – | 0.06 (≈ 0.135 µM) | > 64 | 0.5 (≈ 1.13 µM) | 64 (≈ 144 µM) | – | – | – | – | – | – |
| COc1cc2cc(-c3cccc(-c4ccccc4)c3)nc(N=C(N)N)c2cc1OC | – | 8 (≈ 20.1 µM) | 8 (≈ 20.1 µM) | 8 (≈ 20.1 µM) | 4 (≈ 10 µM) | – | – | – | – | 2200 | 2200 |
| Cc1onc(-c2ccccc2)c1C(=O)N[C@@H]1C(=O)N2[C@@H]1SC(C)(C)[C@@H]2C(=O)O [OXACILLIN] | – | 0.06 (≈ 0.149 µM) | > 64 | 8 (≈ 19.9 µM) | > 64 | – | – | – | – | – | – |
| CC[C@H]1OC(=O)[C@H](C)[C@@H](O[C@H]2C[C@@](C)(OC)[C@@H](O)[C@H](C)O2)[C@H](C)[C@@H](O[C@@H]2O[C@H](C)C[C@H](N(C)C)[C@H]2O)[C@](C)(O)C[C@@H](C)C(=O)[C@H](C)[C@@H](O)[C@]1(C)O [ERYTHROMYCIN] | – | 0.1 (≈ 0.136 µM) | > 64 | 1 (≈ 1.36 µM) | > 64 | – | – | – | – | – | – |
| COc1cc2cc(-c3cccc(-c4ccccc4)c3)[n+](C)cc2cc1OC.[I-] | – | 16 | > 64 | > 64 | 64 | – | – | – | – | – | – |
| COc1cc2cc(-c3cccc(-c4ccc(C(C)(C)C)cc4)c3)nc(C)c2cc1OC | – | > 64 | > 64 | > 64 | > 64 | – | – | inactive | – | – | – |
| COc1ccc2cc3[n+](cc2c1OC)CCc1cc2c(cc1-3)OCO2 [BERBERINE] | – | > 64 | > 64 | > 64 | > 64 | – | – | inactive | – | – | – |
| COc1cc2cc(-c3cccc(-c4ccccc4)c3)nc(N(C)C)c2cc1OC | – | > 64 | > 64 | > 64 | > 64 | – | – | – | – | – | – |
| COc1cc2cc(-c3cccc(C(C)(C)C)c3)nc(CCN=C(N)N)c2cc1OC | Non-toxic | 4 (≈ 9.84 µM) | 16 (≈ 39.4 µM) | 16 (≈ 39.4 µM) | 4 (≈ 9.84 µM) | 66.5 | Dose-dependent effect | Active | Active | – | – |
| C[n+]1cc2c3c(ccc2c2ccc4cc5c(cc4c21)OCO5)OCO3 [SANGUINARIUM] | – | 2 | 16 | 8 | 2 | – | – | – | – | – | – |
| COc1cc2cc(-c3cccc(-c4ccccc4)c3)[n+](C)c(C)c2c(OC)c1OC.[I-] | – | 8 | 32 | 32 | 8 | – | – | – | – | – | – |

| SMILES | Activity (HEK293 [1]) | MIC90 (Staphylococcus aureus [2]) [µg/mL] | MIC90 (Enterococcus faecalis [3]) [µg/mL] | MIC90 (Enterococcus faecalis [4]) [µg/mL] | MIC90 (Staphylococcus aureus [5]) [µg/mL] | residual activity [6] [%] | Activity [7] | Activity [8] | Activity [9] | IC50 (MDCK) [nM] | IC50 (HEK293 [10]) [nM] |
| --- | --- | --- | --- | --- | --- | --- | --- | --- | --- | --- | --- |
| CNc1nc(-c2cccc(-c3ccccc3)c2)cc2cc(OC)c(OC)cc12 | – | > 64 | > 64 | > 64 | > 64 | – | – | – | – | – | – |
| COc1cc2cc(-c3cccc(-c4ccccc4)c3)nc(CN=C(N)N)c2cc1OC | Non-toxic | 2 (≈ 4.85 µM) | 8 (≈ 19.4 µM) | 8 (≈ 19.4 µM) | 2 (≈ 4.85 µM) | – | – | – | – | – | – |
| COc1cc2cc(-c3cccc(-c4ccccc4)c3)nc(C)c2cc1OC | – | > 64 | > 64 | > 64 | > 64 | – | – | – | – | – | – |
| COc1cc2cc(-c3cccc(-c4ccccc4)c3)nc(CN)c2cc1OC | – | 8 (≈ 21.6 µM) | > 64 | > 64 | 16 (≈ 43.2 µM) | – | – | – | – | 7000 | 3000 |
| COc1cc(-c2cc3cc(OC)c(OC)c(OC)c3c(C)[n+]2C)cc(-c2ccc(-c3ccccc3)cc2)c1OC.[I-] | – | 1 | 4 | – | – | – | – | – | – | – | – |
| COc1cc2cc(-c3cccc(-c4ccccc4)c3)[n+](C)c(C)c2cc1OC.[I-] | – | 16 | > 64 | > 64 | 32 | – | – | – | – | – | – |
| CCC[C@@H]1C[C@@H](C(=O)N[C@@H]([C@H]2O[C@H](SC)[C@H](O)[C@@H](O)[C@H]2O)[C@H](C)Cl)N(C)C1 [CLINDAMYCIN] | – | 0.03 (≈ 0.0706 µM) | > 64 | 2 (≈ 4.71 µM) | > 64 | – | – | – | – | – | – |
| COc1cc2cc(-c3cccc(C(C)(C)C)c3)nc(C)c2cc1OC | – | > 64 | > 64 | > 64 | > 64 | – | – | inactive | – | – | – |
| COc1cc2cc(-c3cccc(-c4ccccc4)c3)nc(C#N)c2cc1OC | – | > 64 | > 64 | > 64 | > 64 | – | – | – | – | – | – |
| COc1cc2cnc(-c3cccc(-c4ccccc4)c3)cc2cc1OC | – | > 64 | > 64 | > 64 | > 64 | – | – | – | – | – | – |
| COc1cc2cc(-c3cccc(-c4ccccc4)c3)nc(C)c2c(OC)c1OC | – | > 64 | > 64 | > 64 | > 64 | – | – | – | – | – | – |
| COc1ccc2c(c[n+](C)c3c4cc5c(cc4ccc23)OCO5)c1OC [CHELERYTHRINE] | – | 4 | 32 | 32 | 4 | – | – | – | – | – | – |
| COc1cc2cc(-c3cccc(-c4ccccc4)c3)[n+](C)c(N(C)C)c2cc1OC.[I-] | – | 8 | 64 | 64 | 32 | – | – | – | – | – | – |
| COc1cc(-c2cc3cc(OC)c(OC)c(OC)c3c(C)n2)cc(-c2ccc(-c3ccccc3)cc2)c1OC | – | > 64 | > 64 | > 64 | > 64 | – | – | – | – | – | – |
| CN[C@H](CC(C)C)C(=O)N[C@H]1C(=O)N[C@@H](CC(N)=O)C(=O)N[C@H]2C(=O)N[C@H]3C(=O)N[C@H](C(=O)N[C@H](C(=O)O)c4cc(O)cc(O)c4-c4cc3ccc4O)[C@H](O)c3ccc(c(Cl)c3)Oc3cc2cc(c3O[C@@H]2O[C@H](CO)[C@@H](O)[C@H](O)[C@H]2O[C@H]2C[C@](C)(N)[C@H](O)[C@H](C)O2)Oc2ccc(cc2Cl)[C@H]1O [VANCOMYCIN] | – | 1 (≈ 0.69 µM) | > 64 | 1 (≈ 0.69 µM) | 2 (≈ 1.38 µM) | 99.7 | – | inactive | – | – | – |
| COc1cc2cc(-c3cccc(C(C)(C)C)c3)[n+](C)c(C)c2cc1OC.[I-] | – | 16 | 64 | 64 | 16 | – | – | – | – | – | – |
